The assay addresses T1, NR2F6 (Mus musculus, UniProt P43136).
T1 sequence (P43136 1-390): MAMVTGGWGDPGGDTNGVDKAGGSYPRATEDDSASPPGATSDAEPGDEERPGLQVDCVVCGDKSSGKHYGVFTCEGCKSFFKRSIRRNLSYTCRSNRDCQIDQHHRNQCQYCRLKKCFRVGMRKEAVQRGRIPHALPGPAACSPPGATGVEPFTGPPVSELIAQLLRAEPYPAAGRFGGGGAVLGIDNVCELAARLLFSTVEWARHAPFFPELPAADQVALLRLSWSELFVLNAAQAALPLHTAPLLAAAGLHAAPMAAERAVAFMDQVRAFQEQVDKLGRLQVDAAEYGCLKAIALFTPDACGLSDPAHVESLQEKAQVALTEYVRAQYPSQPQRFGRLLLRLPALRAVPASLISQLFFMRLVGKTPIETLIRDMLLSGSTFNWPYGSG
Description: NR2F6/Il17a luciferase assay in transiently transfected HEK293 cells. It counts as cell-based. The conditions noted are these: Maxcyte transfected HEK293 cells, 384-well format, Troglitazone 62.5uM. In outline:
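HEK293 cells grown in DMEM with 10% heat-inactivated FBS and 1% penicillin-streptomycin, harvested at 70% confluency, and resuspended in electroporation buffer at 1×10^8 cells/mL. Il17a::luc plus NR2F6 or empty vector was electroporated with DNA amount titrated, then recovered 5 h at 37 °C. Luciferase was read with positive control versus untreated samples.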

The text below walks through data of paper PMC9670014 (SLAS discovery : advancing life sciences R & D, 2022).

Regarding `Cc1c(C)c2c(c(C)c1O)CCC(C)(COc1ccc(CC3SC(=O)NC3=O)cc1)O2` (stereo not shown) [Troglitazone], the “NR2F6's repressive transcriptional response (Il17a luciferase signal)” value is reported as “further enhanced”.
